From article PMC4869561 (Inflammatory Bowel Diseases, 2016)
≈ marks a conversion by molar mass, not a printed value. Entries after “also recorded” stand apart in the source; their conditions may differ. Like-named read-outs stand apart in the source and are kept apart here.

What was measured:
HT29 cells = experiment: IL-1β-stimulated IL-8 production by HT29 cells; type: cell-based, human; settings: for maximum inhibition of IL-8 secretion, compound alone: IL-1β-stimulated HT29, 0.1-1000 ng/mL, maximum at 1000 ng/mL; for inhibitory effect on IL-8 secretion at 100 ng/mL: IL-1β-stimulated HT29, compound alone
[1] = test system: anti-CD3/anti-CD28-stimulated PBMCs; experiment: CD3/CD28 stimulation of PBMCs, IL-2 and IFN-γ release; type: cell-based, human; settings: for efficacy of inhibition of IFN-γ release / efficacy of inhibition of IL-2 release: anti-CD3/anti-CD28-stimulated PBMCs
[2] = test system: LPS-stimulated primary human macrophages; experiment: LPS activation of monocyte-derived macrophages, IL-8 and TNF-α release; type: cell-based; settings: for inhibition of IL-8 release / inhibition of TNF-α release: LPS-stimulated macrophages, up to maximum tested 250 ng/mL; for inhibition: Homo sapiens, Macrophage
How it was run: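 CD14+ cells taken from human PBMCs by magnetic positive selection. Differentiated 12–14 days in RPMI with 10% FBS and GM-CSF 100 ng/mL. Plated at 2 × 10^5 cells/mL and equilibrated for 2 h. Pretreated 2 h with test compound or DMSO 0.5% v/v, then stimulated with LPS 10 ng/mL for 24 h. Supernatant IL-8 and TNF-α measured by ELISA.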

[3] = Propidium iodide flow cytometry cell viability assay; type: cell-based; settings: concentrations tested in the cellular assays, data not shown
LPS-stimulated PBMCs = experiment: LPS stimulation of PBMCs, IL-8 release; type: cell-based, human; settings: for inhibition: Homo sapiens, PBMC, read-out: maximum inhibition of IL-8 release
How it was run: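 Healthy-donor PBMCs (Lymphoprep) at 1 × 10^6 cells/mL in RPMI 1640 with 10% heat-inactivated FBS and 25 mM HEPES. Preincubated 2 h at 37°C, 5% CO2 with test compound 0.1–1000 ng/mL or DMSO 0.5% v/v. LPS 1 ng/mL then added for 24 h. Supernatant IL-8 measured by ELISA. At least 3 independent experiments.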

[4] = test system: myofibroblasts isolated from inflamed UC mucosa; experiment: TNF-α-stimulated IL-6 and IL-8 release by UC myofibroblasts; type: cell-based, human; settings: for IC50: 24 h; for maximum inhibition (efficacy) of IL-6 release / maximum inhibition (efficacy) of IL-8 release: UC myofibroblasts, TNF-α-stimulated, 0.01-10 μg/mL
How it was run: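 Myofibroblasts grown from explants of inflamed resected UC mucosa in DMEM with 20% FBS and antibiotics, passaged with trypsin-EDTA and used at passage ≥4. Seeded at 5 × 10^4/well and cultured overnight. Stimulated with TNF-α 20 ng/mL plus DMSO 0.5% v/v or test compound (0.000001–1 or 0.01–10 μg/mL). After 24 h, IL-6 and IL-8 measured by ELISA as percent inhibition versus TNF-α + DMSO; at least 3 independent experiments.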

[5] = test system: inflamed colonic biopsies from patients with UC; experiment: Organ culture of inflamed colonic UC biopsies, cytokine release; type: cell-based, human; settings: 24 h; for inhibition at 1 µg/mL: Homo sapiens
How it was run: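 Inflamed colonic UC biopsies cultured one per well in serum-free HL-1 medium with penicillin/streptomycin at 37°C, 5% CO2. Treated with DMSO 0.5% v/v, test compounds at 1 μg/mL, the three selective inhibitors combined, or one compound at 0.001–1 μg/mL. After 24 h, supernatant IL-1β, IL-6 and IL-8 measured by ELISA. Results given as mean percent inhibition versus DMSO; at least 3 independent experiments.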

[6] = test system: patients with active Crohn's disease; settings: cited from earlier work
[7] = test system: rheumatoid arthritis patients; settings: phase III trial; cited from earlier work
[8] = test system: mouse acetic acid-induced colitis; settings: mouse acetic acid-induced colitis model; cited from earlier work
patients with UC = settings: oral, clinical trial; cited from earlier work
[9] = Homo sapiens, read-out: IL-6 (IC50 Value)
[10] = Homo sapiens, read-out: IL-8 (IC50 Value)
[11] = read-out: inhibition of IL-1β release
[12] = read-out: inhibition of IL-6 release
[13] = read-out: inhibition of IL-8 release
[14] = read-out: inhibition of TNF-α release

Row | SMILES | maximum inhibition of IL-8 secretion, compound alone (HT29 cells) | efficacy of inhibition of IFN-γ release [1] | inhibition of IL-8 release [2] | inhibition of TNF-α release [2] | inhibition (LPS-stimulated PBMCs) [%] | IC50 [4, 9] [µg/mL] | IC50 [4, 10] [µg/mL] | inhibition at 1 µg/mL [5, 11] [%] | inhibition at 1 µg/mL [5, 12] [%] | inhibition at 1 µg/mL [5, 13] [%] | efficacy of inhibition of IL-2 release [1] | inhibition [2, 13] [%] | inhibition [2, 14] [%] | maximum inhibition (efficacy) of IL-6 release [4] | maximum inhibition (efficacy) of IL-8 release [4] | inhibitory effect on IL-8 secretion at 100 ng/mL (HT29 cells) | other results
1 | C#Cc1cc(Nc2nccc(Oc3ccc(NC(=O)Nc4cc(C(C)(C)C)nn4-c4ccc(C)cc4)c4ccccc34)n2)cc(C(=O)NCCOCCOCCOC)c1 [TOP1210, 3-((4-((4-(3-(3-(tert-butyl)-1-(p-tolyl)-1H-pyrazol-5-yl)ureido)naphthalen-1 yl)oxy)pyrimidin-2-yl)amino)-5-ethynyl-N-(2-(2-(2-methoxyethoxy)ethoxy)ethyl)benzamide] | maximal efficacy | maximal inhibition | maximal inhibition | maximal inhibition | 100 | 0.0022 (≈ 0.00276 µM) | 0.0021 (≈ 0.00264 µM) | 80 to 90 | 80 to 90 | 80 to 90 |  |  |  |  |  |  | potency weaker than dasatinib, IL-2 release ([1]; ratio vs dasatinib): approximately 15 fold; potency weaker as inhibitor of IL-2 release compared with IFN-γ release ([1]; same compound, IL-2 vs IFN-γ): 18 fold; cell viability (propidium iodide, flow cytometry) [3]: not to effect cell viability
2 | Cc1ccc(-n2nc(C(C)(C)C)cc2NC(=O)Nc2ccc(OCCN3CCOCC3)c3ccccc23)cc1 [BIRB-796] |  | inactive; also recorded: little-to-no effect |  |  | < 50 | > 1 | > 1 | 50 to 65 | 50 to 65 | 50 to 65 | little-to-no effect | < 50 | < 50 | 70% | 70% |  | serum C-reactive protein ([6]; after 1 week): dose-dependent decrease; clinical efficacy endpoints compared to placebo ([6]; any time point): no clinical efficacy endpoints were reached
3 | COc1cc(Nc2ncc(F)c(Nc3ccc4c(n3)N(COP(=O)(O)O)C(=O)C(C)(C)O4)n2)cc(OC)c1OC [fostamatinib] |  |  |  |  |  |  |  |  |  |  |  |  |  |  |  |  | efficacy in rheumatoid arthritis [7]: limited efficacy; mucosal damage [8]: decrease mucosal damage
4 | C[C@@H]1CCN(C(=O)CC#N)C[C@@H]1N(C)c1ncnc2[nH]ccc12 [tofacitinib] |  |  |  |  |  |  |  |  |  |  |  |  |  |  |  |  | efficacy in UC (patients with UC): effective
5 | COc1ccc(-c2cc3nccn3c(Nc3ncccc3C(N)=O)n2)cc1OC [BAY-61-3606] | 17% | maximal efficacy | less than 50% | less than 50% |  |  |  |  |  |  | weaker inhibition |  |  | over 90% | over 90% | Neither dasatinib nor BAY-61-3606 had any significant inhibitory effect | efficacy of inhibition of IFN-γ release ([1]; listed as BAY61-3606): weaker inhibition; potency weaker than TOP1210, IFN-γ release ([1]; ratio of IC50 values): 120 fold; potency weaker than TOP1210, IL-8 release (LPS-stimulated PBMCs; LPS-stimulated PBMCs, ratio of IC50 values): ~300 fold; maximum inhibition of IL-8 release (LPS-stimulated PBMCs; LPS-stimulated PBMCs, up to maximum tested 1 μg/mL): 83%
6 | Cc1nc(Nc2ncc(C(=O)Nc3c(C)cccc3Cl)s2)cc(N2CCN(CCO)CC2)n1 [Dasatinib] |  |  |  |  | < 50 | > 1 | > 1 |  |  |  |  | < 50 | 87 |  |  | Neither dasatinib nor BAY-61-3606 had any significant inhibitory effect | inhibition at 10 µg/mL ([4]; Homo sapiens, read-out: inhibition of IL-8 release): ~70%; inhibition of IL-1β release ([5]; inflamed UC biopsies, 1 μg/mL): did not have any significant effect; inhibition of IL-6 release ([5]; inflamed UC biopsies, 1 μg/mL): did not have any significant effect; inhibition of IL-8 release ([5]; inflamed UC biopsies, 1 μg/mL): did not have any significant effect
